From ChEMBL document CHEMBL4732208, “Discovery of novel N-alkylcytidines as promising antimicrobial agents” (Eur J Med Chem, 2021)
Converted amounts (≈) assume the structure as drawn. The source made the active and inactive calls. No cut-off for these calls is given here.

How the values were obtained:
Aspergillus [1] = assay: Antifungal activity against Aspergillus SRX7729186 STG-93W assessed as reduction in fungal growth at 3 mM measured upto 48 days by drop dilution assay relative to control; format: functional; details: time day <=48
Method in brief: (§1)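 Incubated up to 48 days at 26 °C. Colony diameters read every 3 days (days 6–48). Growth inhibition = (Dc−Dt)/Dc × 100 versus control. Inoculum 5 × 10⁵ CFU. Triplicate, repeated at least twice.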

Bacillus subtilis = assay: Antibacterial activity against Bacillus subtilis ATCC 6633; format: functional
Method in brief: (§2)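 Strains grown in modified Gause's nutrient medium N 2, inoculum 10⁶ cells/ml. Test compound dissolved in 50% aqueous methanol, added at ten volume percent of the medium. Growth controls: medium without additions, medium with solvent mixture, and clinical antibiotics (amikacin, ciprofloxacin, isoniazid, rifampicin, oxacillin, vancomycin).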

[2] = Subchronic toxicity in ip dosed mouse assessed as delayed effect administered for 5 days and observed for 4 weeks; format: organism-based; details: in vivo
Aspergillus versicolor [3] = assay: Antifungal activity against Aspergillus versicolor SRX7729174 STG-25G assessed as reduction in fungal growth at 3 mM measured upto 48 days by drop dilution assay relative to control; format: functional; details: time day <=48; method in brief: as §1
[4] = test system: Leuconostoc mesenteroides; assay: Antibacterial activity against Leuconostoc mesenteroides VKPM B-4177; format: functional; method in brief: as §2
[5] = test system: Simplicillium lamellicola; assay: Antifungal activity against Simplicillium lamellicola SRX772919 STG-96 assessed as reduction in fungal growth at 3 mM measured upto 48 days by drop dilution assay relative to control; format: functional; details: time day <=48; method in brief: as §1
[6] = test system: Cladosporium halotolerans; assay: Antifungal activity against Cladosporium-halotolerans SRX7729178 STG-52B assessed as reduction in fungal growth at 0.1 to 3.5 mM measured for 24 days by drop dilution assay relative to control; format: functional; details: dose 0.1-3.5 mM, time 24.0 day
Method in brief: (§3)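 Drop-dilution method. Suspension plated on CDA with or without compound (screening range 0.1–3.5 mM); 5-fluorocytosine positive control. Incubated at 26 °C. Inhibition % = (Dc−Dt)/Dc × 100 from colony diameters; triplicate, repeated at least twice.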

[7] = test system: Simplicillium lamellicola; assay: Antifungal activity against Simplicilium-lamellicola SRX772919 STG-96 assessed as reduction in fungal growth at 0.1 to 3.5 mM measured for 24 days by drop dilution assay relative to control; format: functional; details: dose 0.1-3.5 mM, time 24.0 day; method in brief: as §3
[8] = test system: Mycolicibacterium smegmatis; assay: Antibacterial activity against Mycobacterium smegmatis VKPM Ac-1339; format: functional; method in brief: as §2
Aspergillus versicolor [9] = assay: Antifungal activity against Aspergillus versicolor SRX7729182 STG-25G assessed as reduction in fungal growth at 3 mM measured upto 48 days by drop dilution assay relative to control; format: functional; details: time day <=48; method in brief: as §1
[10] = test system: Cladosporium parahalotolerans; assay: Antifungal activity against Cladosporium-parahalotolerans SRX7729188 STG-93B assessed as reduction in fungal growth at 0.1 to 3.5 mM measured for 24 days by drop dilution assay relative to control; format: functional; details: dose 0.1-3.5 mM, time 24.0 day; method in brief: as §3
[11] = Antifungal activity against Cladosporium-halotolerans SRX7729178 STG-52B assessed as reduction in fungal growth at 3 mM measured upto 48 days by drop dilution assay relative to control; format: functional; details: time day <=48; method in brief: as §1
[12] = Antifungal activity against Aspergillus-amoenus SRX7729194 STG-106 assessed as reduction in fungal growth at 3 mM measured upto 48 days by drop dilution assay relative to control; format: functional; details: time day <=48; method in brief: as §1
[13] = Antifungal activity against Ulocladium chartarum SRX7729176 STG-36 assessed as reduction in fungal growth at 3 mM measured upto 48 days by drop dilution assay relative to control; format: functional; details: Alternaria chartarum, time day <=48; method in brief: as §1
[14] = Cytotoxicity against human A549 cells by MTT assay; format: cell-based
Method in brief: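 Adherent A549 cells passaged in DMEM with 10% fetal calf serum and 2 mM glutamine, at 37 °C, 5% CO2, 90% humidity. MTT test. CC50 is the concentration that inhibits culture growth by 50%.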

[15] = Antifungal activity against Cladosporium-parahalotolerans SRX7729188 STG-93B assessed as reduction in fungal growth at 3 mM measured upto 48 days by drop dilution assay relative to control; format: functional; details: time day <=48; method in brief: as §1
Micrococcus luteus = assay: Antibacterial activity against Micrococcus luteus NCTC 8340; format: functional; method in brief: as §2
Aspergillus versicolor [16] = assay: Antifungal activity against Aspergillus versicolor SRX7729174 STG-25G assessed as reduction in fungal growth at 0.1 to 3.5 mM measured for 24 days by drop dilution assay relative to control; format: functional; details: dose 0.1-3.5 mM, time 24.0 day; method in brief: as §3
[17] = Antifungal activity against Microascus-paisii SRX7729192 STG-103 assessed as reduction in fungal growth at 3 mM measured upto 48 days by drop dilution assay relative to control; format: functional; details: time day <=48; method in brief: as §1
Staphylococcus aureus [18] = assay: Antibacterial activity against Staphylococcus aureus INA 00761; format: functional; method in brief: as §2
Aspergillus amoenus = assay: Antifungal activity against Aspergillus-amoenus SRX7729194 STG-106 assessed as reduction in fungal growth at 0.1 to 3.5 mM measured for 24 days by drop dilution assay relative to control; format: functional; details: dose 0.1-3.5 mM, time 24.0 day; method in brief: as §3
[19] = Antifungal activity against Aspergillus-creber SRX7729180 STG-57 assessed as reduction in fungal growth at 3 mM measured upto 48 days by drop dilution assay relative to control; format: functional; details: time day <=48; method in brief: as §1
Alternaria chartarum = assay: Antifungal activity against Ulocladium chartarum SRX7729176 STG-36 assessed as reduction in fungal growth at 0.1 to 3.5 mM measured for 24 days by drop dilution assay relative to control; format: functional; details: dose 0.1-3.5 mM, time 24.0 day; method in brief: as §3
[20] = test system: Mycolicibacterium smegmatis; assay: Antibacterial activity against Mycobacterium smegmatis mc2155; format: functional
Method in brief: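 Strains were grown in modified Gause's nutrient medium N 2 at 10⁶ cells/ml. The compound was dissolved in 50% aqueous methanol and added at 10 volume percent of the medium. Controls were untreated cultures, medium with the solvent mixture, and clinical antibiotics.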

Staphylococcus aureus [21] = assay: Antibacterial activity against Staphylococcus aureus FDA 209 P; format: functional; method in brief: as §2
Microascus paisii = assay: Antifungal activity against Microascus-paisii SRX7729192 STG-103 assessed as reduction in fungal growth at 0.1 to 3.5 mM measured for 24 days by drop dilution assay relative to control; format: functional; details: dose 0.1-3.5 mM, time 24.0 day; method in brief: as §3
Aspergillus [22] = assay: Antifungal activity against Aspergillus SRX7729186 STG-93W assessed as reduction in fungal growth at 0.1 to 3.5 mM measured for 24 days by drop dilution assay relative to control; format: functional; details: dose 0.1-3.5 mM, time 24.0 day; method in brief: as §3
Aspergillus creber = assay: Antifungal activity against Aspergillus-creber SRX7729180 STG-57 assessed as reduction in fungal growth at 0.1 to 3.5 mM measured for 24 days by drop dilution assay relative to control; format: functional; details: dose 0.1-3.5 mM, time 24.0 day; method in brief: as §3
[23] = Subchronic toxicity in ip dosed mouse administered for 5 days and observed for 4 weeks; format: organism-based; details: in vivo
Aspergillus versicolor [24] = assay: Antifungal activity against Aspergillus versicolor SRX7729182 STG-25G assessed as reduction in fungal growth at 0.1 to 3.5 mM measured for 24 days by drop dilution assay relative to control; format: functional; details: dose 0.1-3.5 mM, time 24.0 day; method in brief: as §3
[25] = Acute toxicity in ip dosed mouse administered for 5 days and observed for 4 weeks; format: organism-based; details: in vivo

Structure (SMILES): CCCCCCCCCCCCNc1nc(=O)n([C@H]2C[C@H](O)[C@@H](CO)O2)cc1C
- inhibition at 3000 µM (Aspergillus [1]): 100%
- MIC (Bacillus subtilis): 24 µM (≈ 9.83 µg/mL)
- LD50 at 672 h [2]: 200 mg/kg
- inhibition at 3000 µM (Aspergillus versicolor [3]): 100%
- MIC [4]: 24 µM (≈ 9.83 µg/mL)
- inhibition at 3000 µM [5]: 100%
- inhibition [6]: Active
- inhibition [7]: Active
- MIC [8]: 24 µM (≈ 9.83 µg/mL)
- inhibition at 3000 µM (Aspergillus versicolor [9]): 100%
- inhibition [10]: Active
- inhibition at 3000 µM [11]: 100%
- inhibition at 3000 µM [12]: 100%
- inhibition at 3000 µM [13]: 100%
- CC50 [14]: 158 µM
- inhibition at 3000 µM [15]: 100%
- MIC (Micrococcus luteus): 24 µM (≈ 9.83 µg/mL)
- inhibition (Aspergillus versicolor [16]): Active
- inhibition at 3000 µM [17]: 100%
- MIC (Staphylococcus aureus [18]): 48 µM (≈ 19.7 µg/mL)
- inhibition (Aspergillus amoenus): Active
- inhibition at 3000 µM [19]: 100%
- inhibition (Alternaria chartarum): Active
- MIC [20]: 24 µM (≈ 9.83 µg/mL)
- MIC (Staphylococcus aureus [21]): 48 µM (≈ 19.7 µg/mL)
- inhibition (Microascus paisii): Active
- inhibition (Aspergillus [22]): Active
- inhibition (Aspergillus creber): Active
- LD50 at 672 h [23]: 215 mg/kg
- inhibition (Aspergillus versicolor [24]): Active
- LD50 at 672 h [25]: 270 mg/kg
